Experimental data: ChEMBL document CHEMBL4373711, “Development of 3,5-Dinitrophenyl-Containing 1,2,4-Triazoles and Their Trifluoromethyl Analogues as Highly Efficient Antitubercular Agents Inhibiting Decaprenylphosphoryl-β-d-ribofuranose 2'-Oxidase” (J Med Chem, 2019)
The source made the active and inactive calls.

Experiments:
Staphylococcus aureus [1] = assay: Antibacterial activity against methicillin-resistant Staphylococcus aureus subsp. aureus ATCC 43300 CCM 4750 at highest concentration measured after 24 to 48 hrs by alamar blue dye based broth microdilution assay; format: functional, organism-based
[2] = Cytotoxicity against human HepG2 cells assessed as cell viability at 30 uM after 48 hrs by CellTiter 96 aqueous one solution assay relative to control; format: cell-based; settings: read-out: Activity
Method in brief: (§1)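 HepG2 (DMEM, 10% FBS, 1 mM pyruvate) or A431 (DMEM, 10% FBS) seeded 10,000 cells/well, 24 h at 37 °C, 5% CO2, then 30 µM compound for 48 h. MTS reagent 60 min, absorbance 490 nm, background subtracted; 0.1% DMSO vehicle = 100%, 10% SDS = 0% viability.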

Pichia kudriavzevii = assay: Antifungal activity against Candida krusei ATCC 6258 CCM8271 at highest concentration measured after 24 to 48 hrs by alamar blue dye based broth microdilution assay; format: functional, organism-based
[3] = system: Mycobacterium tuberculosis; assay: Antimycobacterial activity against Mycobacterium tuberculosis H37Rv CNCTC My 331/88 after 21 days; format: functional; settings: H37Rv CNCTC My 331/88, 504 h
Method in brief: (§2)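 M. tuberculosis strains (H37Rv and clinical MDR/XDR isolates) tested by microdilution in Šula's semisynthetic medium. Compounds were dissolved in DMSO and tested at 32 to 0.03 µM in twofold steps. Inoculum was a 1.0 McFarland suspension diluted 10-3. Plates were incubated at 37 °C and read at 14 and 21 days.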

Mycobacterium kansasii [4] = assay: Antimycobacterial activity against Mycobacterium kansasii CNCTC My 235/80 after 14 days; format: functional; settings: CNCTC My 235/80, 336 h
Method in brief: (§3)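 Microdilution in Šula's semisynthetic medium; compounds in DMSO at 32–0.03 µM. Inoculum from 1.0 McFarland suspension diluted 10-4. […] Isoniazid and rifampicin as reference drugs.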

[5] = system: Mycobacterium tuberculosis; assay: Antimycobacterial activity against XDR Mycobacterium tuberculosis Praha 131 after 14 days; format: functional; settings: Praha 131, 336 h; method in brief: as §2
HepG2 = assay: Cytotoxicity against human HepG2 cells assessed as reduction in cell viability after 48 hrs by CellTiter 96 aqueous one solution assay; format: cell-based; settings: HepG2, 48 h
Mycobacterium kansasii [6] = assay: Antimycobacterial activity against Mycobacterium kansasii CNCTC My 235/80 after 21 days; format: functional; settings: CNCTC My 235/80, 504 h; method in brief: as §3
Staphylococcus aureus [7] = assay: Antibacterial activity against Staphylococcus aureus subsp. aureus ATCC 29213 CCM 4223 at highest concentration measured after 24 to 48 hrs by alamar blue dye based broth microdilution assay; format: functional, organism-based
[8] = system: Trichophyton interdigitale; assay: Antifungal activity against Trichophyton interdigitale ATCC 9533 CCM 8377 at highest concentration measured after 72 to 120 hrs by alamar blue dye based broth microdilution assay; format: functional
Pseudomonas aeruginosa = assay: Antibacterial activity against Pseudomonas aeruginosa ATCC 27853 CCM 3955 at highest concentration measured after 24 to 48 hrs by alamar blue dye based broth microdilution assay; format: functional, organism-based
Mycobacterium kansasii [9] = assay: Antimycobacterial activity against Mycobacterium kansasii CNCTC My 235/80 after 7 days; format: functional; settings: CNCTC My 235/80, 168 h; method in brief: as §3
Escherichia coli = assay: Antibacterial activity against Escherichia coli ATCC 25922 CCM 3954 at highest concentration measured after 24 to 48 hrs by alamar blue dye based broth microdilution assay; format: functional, organism-based
[10] = Cytotoxicity against human A431 cells assessed as cell viability at 30 uM after 48 hrs by CellTiter 96 aqueous one solution assay relative to control; format: cell-based, A-431; settings: read-out: Activity; method in brief: as §1
[11] = system: Mycobacterium tuberculosis; assay: Antimycobacterial activity against Mycobacterium tuberculosis H37Rv CNCTC My 331/88 after 14 days; format: functional; settings: H37Rv CNCTC My 331/88, 336 h; method in brief: as §2
Mycobacterium kansasii [12] = assay: Antimycobacterial activity against Mycobacterium kansasii 6509/96 after 14 days; format: functional; settings: 6509/96, 336 h; method in brief: as §3
Mycobacterium kansasii [13] = assay: Antimycobacterial activity against Mycobacterium kansasii 6509/96 after 21 days; format: functional; settings: 6509/96, 504 h; method in brief: as §3
Serratia marcescens = assay: Antibacterial activity against Serratia marcescens at highest concentration measured after 24 to 48 hrs by alamar blue dye based broth microdilution assay; format: functional, organism-based
Candida parapsilosis = assay: Antifungal activity against Candida parapsilosis ATCC 22019 CCM 8260 at highest concentration measured after 24 to 48 hrs by alamar blue dye based broth microdilution assay; format: functional, organism-based
Enterococcus faecalis = assay: Antibacterial activity against Enterococcus faecalis ATCC 29212 CCM 4224 at highest concentration measured after 24 to 48 hrs by alamar blue dye based broth microdilution assay; format: functional, organism-based
Aspergillus flavus = assay: Antifungal activity against Aspergillus flavus CCM 8363 at highest concentration measured after 24 to 48 hrs by alamar blue dye based broth microdilution assay; format: functional, organism-based
A-431 = assay: Cytotoxicity against human A431 cells assessed as reduction in cell viability after 48 hrs by CellTiter 96 aqueous one solution assay; format: cell-based; settings: A-431, 48 h
Aspergillus fumigatus = assay: Antifungal activity against Aspergillus fumigatus ATCC 204305 at highest concentration measured after 24 to 48 hrs by alamar blue dye based broth microdilution assay; format: functional, organism-based
Mycobacterium avium [14] = assay: Antimycobacterial activity against Mycobacterium avium CNCTC My 330/88 after 21 days; format: functional; settings: CNCTC My 330/88, 504 h
Method in brief: (§4)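 M. avium was tested by microdilution in Šula's semisynthetic medium, with compounds dissolved in DMSO and serially diluted from 1000 down to 1. Inoculum was a 1.0 McFarland suspension diluted 10-5. Plates were incubated at 37 °C and read at 14 and 21 days. […] Isoniazid and rifampicin served as standards.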

Lichtheimia corymbifera = assay: Antifungal activity against Lichtheimia corymbifera CCM 8077 at highest concentration measured after 24 to 48 hrs by alamar blue dye based broth microdilution assay; format: functional, organism-based
[15] = system: Mycobacterium tuberculosis; assay: Antimycobacterial activity against XDR Mycobacterium tuberculosis Praha 131 after 21 days; format: functional; settings: Praha 131, 504 h; method in brief: as §2
Klebsiella pneumoniae = assay: Antibacterial activity against Klebsiella pneumoniae at highest concentration measured after 24 to 48 hrs by alamar blue dye based broth microdilution assay; format: functional, organism-based
Candida albicans = assay: Antifungal activity against Candida albicans ATCC 24433 CCM 8320 at highest concentration measured after 24 to 48 hrs by alamar blue dye based broth microdilution assay; format: functional, organism-based
Mycobacterium kansasii [16] = assay: Antimycobacterial activity against Mycobacterium kansasii 6509/96 after 7 days; format: functional; settings: 6509/96, 168 h; method in brief: as §3
[17] = system: Staphylococcus epidermidis; assay: Antibacterial activity against Staphylococcus epidermidis at highest concentration measured after 24 to 48 hrs by alamar blue dye based broth microdilution assay; format: functional, organism-based
Mycobacterium avium [18] = assay: Antimycobacterial activity against Mycobacterium avium CNCTC My 330/88 after 14 days; format: functional; settings: CNCTC My 330/88, 336 h; method in brief: as §4
Candida tropicalis = assay: Antifungal activity against Candida tropicalis ATCC 750 CCM 8264 at highest concentration measured after 24 to 48 hrs by alamar blue dye based broth microdilution assay; format: functional, organism-based

O=[N+]([O-])c1cc(CSc2nnc(-c3ccc(Br)cc3)n2Cc2ccccc2)cc([N+](=O)[O-])c1
2 µM: MIC99 (Mycobacterium kansasii [4]) | MIC99 [11] | MIC99 (Mycobacterium kansasii [16])
93%: viability at 48 h, 30 µM [10]
4 µM: MIC99 [3] | MIC99 [5] | MIC99 (Mycobacterium kansasii [6]) | MIC99 (Mycobacterium kansasii [12]) | MIC99 (Mycobacterium kansasii [13]) | MIC99 [15]
250 µM: MIC99 (Mycobacterium avium [14]) | MIC99 (Mycobacterium avium [18])
1 µM: MIC99 (Mycobacterium kansasii [9])
> 30 µM: IC50 (HepG2) | IC50 (A-431)
173%: viability at 48 h, 30 µM [2]
inactive: Activity (Staphylococcus aureus [1]) | Activity (Pichia kudriavzevii) | Activity (Staphylococcus aureus [7]) | Activity [8] | Activity (Pseudomonas aeruginosa) | Activity (Escherichia coli) | Activity (Serratia marcescens) | Activity (Candida parapsilosis) | Activity (Enterococcus faecalis) | Activity (Aspergillus flavus) | Activity (Aspergillus fumigatus) | Activity (Lichtheimia corymbifera) | Activity (Klebsiella pneumoniae) | Activity (Candida albicans) | Activity [17] | Activity (Candida tropicalis)

CCCSc1nnc(-c2cc([N+](=O)[O-])cc([N+](=O)[O-])c2)n1Cc1ccccc1
0.25 µM: MIC99 (Mycobacterium kansasii [4]) | MIC99 (Mycobacterium kansasii [6]) | MIC99 (Mycobacterium kansasii [12]) | MIC99 (Mycobacterium kansasii [16])
0.06 µM: MIC99 [11]
90%: viability at 48 h, 30 µM [2]
0.125 µM: MIC99 [3] | MIC99 [5] | MIC99 (Mycobacterium kansasii [9]) | MIC99 [15]
inactive: Activity (Staphylococcus aureus [1]) | Activity (Pichia kudriavzevii) | Activity (Staphylococcus aureus [7]) | Activity [8] | Activity (Pseudomonas aeruginosa) | Activity (Escherichia coli) | Activity (Serratia marcescens) | Activity (Candida parapsilosis) | Activity (Enterococcus faecalis) | Activity (Aspergillus flavus) | Activity (Aspergillus fumigatus) | Activity (Lichtheimia corymbifera) | Activity (Klebsiella pneumoniae) | Activity (Candida albicans) | Activity [17] | Activity (Candida tropicalis)
0.5 µM: MIC99 (Mycobacterium kansasii [13])
250 µM: MIC99 (Mycobacterium avium [14]) | MIC99 (Mycobacterium avium [18])
123%: viability at 48 h, 30 µM [10]
> 30 µM: IC50 (HepG2) | IC50 (A-431)

CCn1c(SCc2ccccc2)nnc1-c1cc([N+](=O)[O-])cc([N+](=O)[O-])c1
0.03 µM: MIC99 [3] | MIC99 (Mycobacterium kansasii [4]) | MIC99 [5] | MIC99 (Mycobacterium kansasii [6]) | MIC99 (Mycobacterium kansasii [9]) | MIC99 [11] | MIC99 (Mycobacterium kansasii [12]) | MIC99 (Mycobacterium kansasii [13]) | MIC99 [15] | MIC99 (Mycobacterium kansasii [16])
inactive: Activity (Staphylococcus aureus [1]) | Activity (Pichia kudriavzevii) | Activity (Staphylococcus aureus [7]) | Activity [8] | Activity (Pseudomonas aeruginosa) | Activity (Escherichia coli) | Activity (Serratia marcescens) | Activity (Candida parapsilosis) | Activity (Enterococcus faecalis) | Activity (Aspergillus flavus) | Activity (Aspergillus fumigatus) | Activity (Lichtheimia corymbifera) | Activity (Klebsiella pneumoniae) | Activity (Candida albicans) | Activity [17] | Activity (Candida tropicalis)
> 30 µM: IC50 (HepG2) | IC50 (A-431)
156%: viability at 48 h, 30 µM [2]
250 µM: MIC99 (Mycobacterium avium [14]) | MIC99 (Mycobacterium avium [18])
90%: viability at 48 h, 30 µM [10]

Cn1c(SCc2ccc(Cl)c(Cl)c2)nnc1-c1cc([N+](=O)[O-])cc([N+](=O)[O-])c1
0.06 µM: MIC99 [3] | MIC99 [5] | MIC99 [11] | MIC99 [15] | MIC99 (Mycobacterium kansasii [16])
inactive: Activity (Staphylococcus aureus [1]) | Activity (Pichia kudriavzevii) | Activity (Staphylococcus aureus [7]) | Activity [8] | Activity (Pseudomonas aeruginosa) | Activity (Escherichia coli) | Activity (Serratia marcescens) | Activity (Candida parapsilosis) | Activity (Enterococcus faecalis) | Activity (Aspergillus flavus) | Activity (Aspergillus fumigatus) | Activity (Lichtheimia corymbifera) | Activity (Klebsiella pneumoniae) | Activity (Candida albicans) | Activity [17] | Activity (Candida tropicalis)
> 500 µM: MIC99 (Mycobacterium avium [14]) | MIC99 (Mycobacterium avium [18])
0.5 µM: MIC99 (Mycobacterium kansasii [6])
92%: viability at 48 h, 30 µM [10]
110%: viability at 48 h, 30 µM [2]
0.125 µM: MIC99 (Mycobacterium kansasii [9]) | MIC99 (Mycobacterium kansasii [12]) | MIC99 (Mycobacterium kansasii [13])
0.25 µM: MIC99 (Mycobacterium kansasii [4])
> 30 µM: IC50 (HepG2) | IC50 (A-431)

O=[N+]([O-])c1cc(CSc2nnc(-c3ccccc3)n2Cc2ccccc2)cc([N+](=O)[O-])c1
69%: viability at 48 h, 30 µM [10]
> 1000 µM: MIC99 (Mycobacterium avium [14]) | MIC99 (Mycobacterium avium [18])
inactive: Activity (Staphylococcus aureus [1]) | Activity (Pichia kudriavzevii) | Activity (Staphylococcus aureus [7]) | Activity [8] | Activity (Pseudomonas aeruginosa) | Activity (Escherichia coli) | Activity (Serratia marcescens) | Activity (Candida parapsilosis) | Activity (Enterococcus faecalis) | Activity (Aspergillus flavus) | Activity (Aspergillus fumigatus) | Activity (Lichtheimia corymbifera) | Activity (Klebsiella pneumoniae) | Activity (Candida albicans) | Activity [17] | Activity (Candida tropicalis)
> 30 µM: IC50 (HepG2) | IC50 (A-431)
4 µM: MIC99 [3] | MIC99 (Mycobacterium kansasii [4]) | MIC99 [11] | MIC99 [15]
8 µM: MIC99 (Mycobacterium kansasii [6]) | MIC99 (Mycobacterium kansasii [12]) | MIC99 (Mycobacterium kansasii [13])
2 µM: MIC99 [5] | MIC99 (Mycobacterium kansasii [9]) | MIC99 (Mycobacterium kansasii [16])
107%: viability at 48 h, 30 µM [2]

O=[N+]([O-])c1cc(CSc2nnc(C3CCCCC3)n2Cc2ccccc2)cc(C(F)(F)F)c1
250 µM: MIC99 (Mycobacterium avium [14]) | MIC99 (Mycobacterium avium [18])
> 30 µM: IC50 (HepG2) | IC50 (A-431)
67%: viability at 48 h, 30 µM [10]
79%: viability at 48 h, 30 µM [2]
32 µM: MIC99 (Mycobacterium kansasii [13])
16 µM: MIC99 [3] | MIC99 (Mycobacterium kansasii [4]) | MIC99 [5] | MIC99 (Mycobacterium kansasii [6]) | MIC99 (Mycobacterium kansasii [9]) | MIC99 [11] | MIC99 (Mycobacterium kansasii [12]) | MIC99 [15] | MIC99 (Mycobacterium kansasii [16])
